Broadly, the inhibition is the relative decrease from the control value, in per cent.

The source of these data is ChEMBL document CHEMBL1154039, “Synthesis and biological evaluation of 1,2,4-trisubstituted imidazoles and 1,3,5-trisubstituted pyrazoles as inhibitors of transforming growth factor beta type 1 receptor (ALK5)” (Bioorg Med Chem Lett, 2009).

Calls of active or inactive are those of the source. The rule behind the calls is not given here.

For test [1], the target named is T1, Activin receptor type-1B (Homo sapiens) (UniProt P36896).
T1 sequence (whole entry): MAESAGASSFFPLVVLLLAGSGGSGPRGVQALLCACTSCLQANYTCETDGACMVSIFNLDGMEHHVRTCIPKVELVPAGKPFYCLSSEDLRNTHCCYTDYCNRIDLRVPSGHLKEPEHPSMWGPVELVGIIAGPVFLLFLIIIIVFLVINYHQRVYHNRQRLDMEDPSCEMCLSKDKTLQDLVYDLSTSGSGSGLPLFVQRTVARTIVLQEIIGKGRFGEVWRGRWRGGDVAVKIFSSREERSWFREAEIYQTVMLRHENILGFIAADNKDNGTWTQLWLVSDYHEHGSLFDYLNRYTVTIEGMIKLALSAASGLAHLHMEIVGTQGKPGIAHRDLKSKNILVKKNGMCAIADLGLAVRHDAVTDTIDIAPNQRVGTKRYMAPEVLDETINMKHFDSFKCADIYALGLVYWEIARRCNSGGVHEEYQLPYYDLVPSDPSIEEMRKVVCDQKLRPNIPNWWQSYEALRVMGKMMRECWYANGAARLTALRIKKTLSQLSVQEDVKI
Nature of the test: Inhibition of ALK4 expressed in baculovirus/Sf9 cells assessed as inhibition of receptor autophosphorylation at 0.1 uM after 3 hrs. The method, boiled down: (§1)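 Kinase carried a C-terminal 6-His tag and was purified on a Ni2+ affinity column. The purified kinase was preincubated with compound for 30 min at 37 °C. The reaction was started with 10–8 mol/L ATP plus Smad3 substrate and run 3 h at 30 °C. Autophosphorylation was quantified from ATP consumed, using a luminescent ATP detection assay.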

In test [2] the target is T2, Activin receptor type-1C (Homo sapiens) (UniProt Q8NER5).
T2 sequence (whole entry): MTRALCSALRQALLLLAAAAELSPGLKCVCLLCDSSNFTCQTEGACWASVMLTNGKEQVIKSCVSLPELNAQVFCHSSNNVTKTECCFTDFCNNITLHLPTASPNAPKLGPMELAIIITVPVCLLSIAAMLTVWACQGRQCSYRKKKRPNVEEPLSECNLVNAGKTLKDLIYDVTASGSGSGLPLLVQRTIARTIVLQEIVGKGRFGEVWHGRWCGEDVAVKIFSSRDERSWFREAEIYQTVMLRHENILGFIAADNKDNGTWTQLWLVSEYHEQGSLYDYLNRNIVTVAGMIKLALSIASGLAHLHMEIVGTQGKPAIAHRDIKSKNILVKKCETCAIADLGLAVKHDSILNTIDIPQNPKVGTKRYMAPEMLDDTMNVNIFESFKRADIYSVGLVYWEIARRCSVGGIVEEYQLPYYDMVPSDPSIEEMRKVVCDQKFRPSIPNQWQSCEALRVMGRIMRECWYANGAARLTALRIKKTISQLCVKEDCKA
Nature of the test: Inhibition of ALK7 expressed in baculovirus/Sf9 cells assessed as inhibition of receptor autophosphorylation at 1 uM after 3 hrs. The method in brief: as §1

Test [3] has as its target T1, Activin receptor type-1B (Homo sapiens). Nature of the test: Inhibition of ALK4 expressed in baculovirus/Sf9 cells assessed as inhibition of receptor autophosphorylation at 1 uM after 3 hrs. The method, boiled down: as §1
A short description of test [4]: (§2) Cytotoxicity against human embryo lung […] cells at 30 uM by MTT assay. It counts as functional. The method, boiled down: (§3)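 HLF cells were seeded at about 3000 per well and grown 24 h before treatment. The number of viable cells at treatment (t = 0) was measured to correct for differences in starting cell number. At the read times, MTT tetrazolium salt and phenazine methosulfate were added directly to the medium for 2–3 h.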
(Tetrazolium assays rely on reduction of a dye to a coloured formazan, in cell work by metabolically active cells.)

The target in test [5] is T2, Activin receptor type-1C (Homo sapiens). Nature of the test: Inhibition of ALK7 expressed in baculovirus/Sf9 cells assessed as inhibition of receptor autophosphorylation at 0.1 uM after 3 hrs. The method, boiled down:
as §1

The next test is filed under the species Homo sapiens. The description is as §2. Type of test: functional. The method in brief: as §3
Test [6] is described as follows: Selectivity for ALK5 over ALK7. The method, boiled down:
(§4)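 Purified C-terminally 6-His-tagged ALK4, ALK5 and ALK7, each run in a separate autophosphorylation assay. Each enzyme was preincubated with a range of compound concentrations for 30 min at 37 °C. Reactions were started with 10–8 mol/L ATP plus Smad3 and run 3 h at 30 °C. Phosphorylation was quantified as ATP consumed, using a luminescent ATP assay. Selectivity was obtained by comparing activity across the kinases.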

Test [7] in a line: Selectivity for ALK5 over ALK4. The method, boiled down:
as §4

The nature of test [8]: Selectivity for ALK4 over ALK7. The method, boiled down:
as §4

Test [9] in a line: Selectivity for ALK4 over ALK5. The method, boiled down:
as §4

Regarding `Cc1cccc(-n2nc(-c3ccc(C#N)cc3)cc2-c2ccc3c(c2)OCO3)n1`, the inhibition amounted to 53.6% in test [1], 73.4% in test [2], 77.7% in [3] and 31.4% in test [5]. The molecule further displayed an Activity in test [4] of 15.4%.

In turn, `NC(=O)c1ccc(-c2cc(-c3ccc(F)cc3)n(-c3ccccc3F)n2)cc1` yielded an Activity in test [4] of 19.54%.

On to `NC(=O)c1ccc(-c2cc(-c3ccc4c(c3)OCO4)n(-c3ccccc3)n2)cc1`, for which the result in the test listed under Homo sapiens was inactive.

As to `OCc1ccc(-c2cc(-c3ccc4c(c3)OCO4)n(-c3ccccc3F)n2)cc1`, the outcome in the test listed under Homo sapiens was inactive.

Turning to `COc1ccc(-c2cc(-c3ccc(C(N)=O)cc3)nn2-c2ccccc2F)cc1OC`, the inhibition was 32.1% in test [1], 65.8% in [2], 70.4% in test [3] and 5.3% in test [5]. Besides, in test [4], the Activity was determined as 19.4%.

On to `Cc1cccc(-c2nc(-c3ccc(C(N)=O)cc3)cn2-c2ccc3c(c2)OCCO3)n1`, for which the inhibition in [1] is 28.5%; in test [2], 25%; in test [3], 49.3%; in test [5], 13.4%. The Activity in test [4] stood at 0.7%.

For `NC(=O)c1ccc(-c2cc(-c3ccc4c(c3)OCO4)n(-c3ccccc3C(F)(F)F)n2)cc1`, in the test filed under Homo sapiens, the result was inactive.

As for `N#Cc1ccc(-c2cc(-c3ccc4c(c3)OCO4)n(-c3ccccc3F)n2)cc1`, the outcome in the test listed under Homo sapiens was inactive.

Regarding `NC(=O)c1ccc(-c2cc(-c3ccc4c(c3)OCO4)n(-c3ccccc3F)n2)cc1`, the inhibition in test [1] is 15.5%; in test [2], 39.1%; in [3], 50.7%; in test [5], 22.7%. Further, the outcome in the test listed under Homo sapiens was inactive.

For the molecule `COc1ccc(-c2cc(-c3ccc(C(N)=O)cc3)nn2-c2ccccn2)cc1OC`, the Activity in test [4] worked out at 5.3%.

In test [4], `COc1ccc(-n2cc(-c3ccc(C(N)=O)cc3)nc2-c2cccc(C)n2)cc1F` returned an Activity of 9.1%.

The molecule `NC(=O)c1ccc(-c2cn(-c3ccc4c(c3)OCCO4)c(-c3ccccn3)n2)cc1` displayed an Activity in [4] of 21%.

Consider `N#Cc1ccc(-c2cn(-c3ccc4c(c3)OCO4)c(-c3ccccc3F)n2)cc1`, for which the inhibition worked out at 13.3% in test [1], 63.6% in [2], 36.6% in [3] and 30.5% in [5]. In [4], this molecule came in with an Activity of 12.3%.

Turning to `Cc1cccc(-c2nc(-c3ccc(C(N)=O)cc3)cn2-c2ccc3c(c2)OCO3)n1`, the inhibition is 15.6% in [1], 41.3% in test [2], 29.8% in [3] and 4.5% in test [5]. In test [4], this molecule returned an Activity of 14.9%.

On to `NC(=O)c1ccc(-c2cc(-c3ccc4c(c3)OCO4)n(-c3ccccn3)n2)cc1`, for which the inhibition in test [1] was 70%; in [2], 57.3%; in test [3], 74.7%; in [5] it was 35.5%. This molecule gave an Activity in [4] of 26.7%.

For `NC(=O)c1ccc(-c2cn(-c3ccc4c(c3)OCO4)c(-c3ccccn3)n2)cc1`, the inhibition in [1] amounted to 65.6%; in test [2], 54.8%; in test [3], 73.7%; in test [5], 24.5%. This molecule also registered an Activity in test [4] of 21.6%.

As for `NC(=O)c1ccc(-c2cc(-c3ccc(F)cc3)n(-c3ccccn3)n2)cc1`, the Activity in test [4] came out at 23.7%.

As for `NC(=O)c1ccc(-c2cc(-c3ccccn3)n(-c3ccc4c(c3)OCO4)n2)cc1`, in the test listed under Homo sapiens, the result was inactive.

In the case of `Cc1cccc(-c2nc(-c3ccc(C(N)=O)cc3)cn2-c2ccc(F)cc2)n1`, the inhibition in test [1] was determined as 25%; in test [2] it was 35.1%; in test [3], 34.5%; in test [5] it was 16.2%. The molecule also displayed an Activity in [4] of 19.1%.

Turning to `NC(=O)c1ccc(-c2cc(-c3ccccc3F)n(-c3ccc4c(c3)OCO4)n2)cc1`, the inhibition was determined as 3.2% in test [1], 57.4% in test [2], 41.9% in [3] and 50.9% in [5]. In addition, the Activity in [4] is listed as 0.52%.

Regarding `NC(=O)c1ccc(-c2cc(-c3ccc(F)cc3)n(-c3ccccc3O)n2)cc1`, in the test listed under Homo sapiens, the outcome was inactive.

`Cc1cccc(-c2nc(C(C)(C)C)cn2-c2ccc3c(c2)OCCO3)n1`: in the test listed under Homo sapiens, the result was inactive.

As to `Cc1cccc(-c2nc(-c3ccc(C#N)cc3)cn2-c2ccc(F)cc2)n1`, in test [4], the Activity was found to be 20.2%.

For `O=C(O)c1ccc(-c2cc(-c3ccc4c(c3)OCO4)n(-c3ccccc3F)n2)cc1`, the Activity in [4] was determined as 5.4%.

Take `COc1ccc(-n2cc(-c3ccc(C#N)cc3)nc2-c2cccc(C)n2)cc1F`: the Activity in test [4] came to 57%.

Consider `Cc1cccc(-c2nc(C(C)(C)C)cn2-c2ccc(F)cc2)n1`, for which, in test [4], the Activity amounted to 59%.

In test [4], `COc1ccc(-n2cc(C(C)(C)C)nc2-c2cccc(C)n2)cc1F` came in with an Activity of 22.1%.

Consider `Cc1cccc(-n2nc(-c3ccc(C(N)=O)cc3)cc2-c2ccc3c(c2)OCO3)n1`, for which the inhibition in test [1] stood at 39.4%; in test [2], 64%; in [3], 66.8%; in test [5] it was 4.2%. Moreover, the Selectivity ratio in [6] and in [7] was 10 each time. In test [4], this molecule yielded an Activity of 5.6%.

Turning to `NC(=O)c1ccc(-c2cn(-c3ccc4c(c3)OCO4)c(-c3ccccc3F)n2)cc1`, in the test listed under Homo sapiens, the result was inactive.

Turning to `N#Cc1ccc(-c2cc(-c3ccccc3F)n(-c3ccc4c(c3)OCO4)n2)cc1`, in test [4], the Activity came to 57.5%.

Consider `COc1ccc(-c2cc(-c3ccc(C#N)cc3)nn2-c2ccccn2)cc1OC`, for which the result in the test listed under Homo sapiens was inactive.

Regarding `COc1ccc(-c2cc(-c3ccc(C#N)cc3)nn2-c2ccccc2F)cc1OC`, in the test filed under Homo sapiens, the outcome was inactive.

For `Cc1cccc(-c2nc(-c3ccc(C#N)cc3)cn2-c2ccc3c(c2)OCCO3)n1`, in test [4], the Activity was 28%.

As for `NC(=O)c1ccc(-c2cc(-c3ccc4c(c3)OCO4)n(-c3nccs3)n2)cc1`, the outcome in the test listed under Homo sapiens was inactive.

In the case of `COc1ccccc1-n1nc(-c2ccc(C(N)=O)cc2)cc1-c1ccc2c(c1)OCO2`, the result in the test listed under Homo sapiens was inactive.

Take `NC(=O)c1ccc(-c2nc(-c3ccccn3)c(-c3ccc4c(c3)OCO4)[nH]2)cc1` [SB-431542]: in test [4], the Activity is recorded as 55%.

In turn, `Cc1cccc(-c2nc(C(C)(C)C)cn2-c2ccc3c(c2)OCO3)n1` had an Activity in [4] of 7.3%.

`Cc1cccc(-c2nc(-c3ccc(C#N)cc3)cn2-c2ccc3c(c2)OCO3)n1`: the inhibition was 45.5% in [1], 44.6% in test [2], 76.9% in test [3] and 33.9% in test [5]. For the same molecule, the Activity in test [4] was found to be 4%.

As to `N#Cc1ccc(-c2cc(-c3ccc4c(c3)OCO4)n(-c3ccccn3)n2)cc1`, the result in the test listed under Homo sapiens was inactive.

In the case of `COc1ccccc1-n1nc(-c2ccc(C(N)=O)cc2)cc1-c1ccc(F)cc1`, the outcome in the test listed under Homo sapiens was inactive.

With `NC(=O)c1ccc(-c2cc(-c3ccc(O)c(O)c3)n(-c3ccccc3O)n2)cc1`, the inhibition is 73.8% in [1], 56.5% in [2], 93.7% in [3] and 34.8% in [5]. The Activity in test [4] stood at 48.9%. The Selectivity ratio in test [8] and in test [9] was over 10 in each case.
